# Bioassay records deposited in PubChem BioAssay by several laboratories.
# Shown are actives, neighbours in structure and some others; about 2.6% of the full set was active somewhere.
# SENP1 inh = inhibitors of human SENP1 SUMO protease catalytic domain; 360,000 tested, 0.21% active; Q9P0U3; AID 624204; inhibition, % at 10 µM; recombinant SENP1 catalytic domain, CyPet-SUMO1-YPet FRET cleavage;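 active = inhibition at least 30% at 10 µM, raw YFP signal under a set limit, fluorescence ratio 0.5 to 1.5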;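 also: 0% = enzyme with DMSO and 100% = no enzyme wells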
#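 Controls: no-enzyme wells low, DMSO-plus-enzyme wells high control. Test system: human recombinant His6-tagged SENP1 catalytic domain enzyme. Reagent: SFCypet-SUMO1-SFYpet FRET protein substrate, 25 nM final. Doses: one dose per compound, 10 µM, 0.5% DMSO. Detection: FRET, CFP and YFP emission. Timing: 50 min reaction at room temperature.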
# SENP8 block-1 = SENP8 protease inhibition; 330,000 tested, 1.2% active; purified SENP8, Z-RLRGG-aminoluciferin cleavage, luminescence; inhibition, % at 10 µM; AID 2540; Q96LD8; in the data active = inhibition above about 50%
# Target sequence (Q96LD8 whole entry, looked up): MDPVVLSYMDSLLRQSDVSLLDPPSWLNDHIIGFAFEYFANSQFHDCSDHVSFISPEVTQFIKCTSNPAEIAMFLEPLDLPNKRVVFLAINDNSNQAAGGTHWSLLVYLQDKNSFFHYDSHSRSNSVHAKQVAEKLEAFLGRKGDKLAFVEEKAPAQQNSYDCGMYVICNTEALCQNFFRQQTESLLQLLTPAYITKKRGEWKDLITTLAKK
# SENP8 block-2 = SENP8 (human) protease inhibition; Q96LD8; recombinant SENP8, Nedd8 substrate fluorescence; inhibition, % at 20 µM; 360,000 tested, 0.64% active; AID 602440; in the data active = inhibition mostly above about 40%, no sharp cut-off; inactive = mostly below about 27%
# SENP6 inh = SENP6 protease inhibition | Recombinant SENP6 catalytic domain, aminoluciferin luminescence | inhibition, % at 10 µM | Q9GZR1 | 330,000 tested, 1.8% active;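 active = inhibition above about 50% at the single tested dose, limit read from the data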;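 also: plate controls were DMSO wells with enzyme for no effect and DMSO wells lacking enzyme for full effect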
# SENP7 inh = blocks the human protease SENP7; Q9BQF6; recombinant SENP7, Z-RLRGG-aminoluciferin luminescence, 40 min; AID 434973; 330,000 tested, 1.5% active; inhibition, % at 5 µM;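 active = inhibition above about 50% at the single test dose, limit read from the data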;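 also: plate controls were DMSO with enzyme for no effect and no enzyme buffer wells for full effect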
# Target sequence (Q9BQF6 706-1050 limits assumed): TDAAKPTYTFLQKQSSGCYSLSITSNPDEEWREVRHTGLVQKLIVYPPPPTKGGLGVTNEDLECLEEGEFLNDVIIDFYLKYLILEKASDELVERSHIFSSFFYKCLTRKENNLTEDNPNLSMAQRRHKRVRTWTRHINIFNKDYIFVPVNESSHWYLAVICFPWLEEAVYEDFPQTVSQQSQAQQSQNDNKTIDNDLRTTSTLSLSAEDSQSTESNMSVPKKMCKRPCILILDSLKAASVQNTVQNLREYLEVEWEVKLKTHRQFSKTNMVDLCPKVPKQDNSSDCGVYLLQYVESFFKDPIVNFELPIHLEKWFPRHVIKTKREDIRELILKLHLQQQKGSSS
# UCH37 DUB inh = blocks the human deubiquitinase UCH37; Q9Y5K5; purified proteasome/UCH37, Ub-AMC cleavage fluorescence; inhibition, % (no concentration beside the values); 330,000 tested, 0.33% active; AID 588478;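 active = mean inhibition over replicate wells above about 20%, limit read from the data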;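 also: 0% = compound-free wells with enzyme and 100% = wells lacking proteasome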
#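 Material: human UCH37 enzyme supplied as purified proteasome complex. Measure: % inhibition of Ub-AMC cleavage fluorescence. Medium: pH 7.4 Tris-HCl (50 mM) with ovalbumin, ATP-MgCl2, DTT. Times: 30 min preincubation with enzyme, 25 min cleavage at room temperature. Detection: AMC fluorescence intensity at 355/460 nm.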
# * = called active by the depositor; nt = not tested or not shown.
SMILES,SENP1 inh,SENP8 block-1,SENP8 block-2,SENP6 inh,SENP7 inh,UCH37 DUB inh
COc1ccc(C(=O)/C=C/c2ccc(F)cc2)c(OC(=O)c2ccc([N+](=O)[O-])cc2)c1,0.9,-19.7,28.6,38.5,-14.1,7.4
COc1cc(C=NNC(=O)C2=NNC(=O)C2C)ccc1O (centres undefined),nt,nt,nt,nt,nt,9.0
CCCOc1ccc(-c2c(C(=O)NN=Cc3ccsc3)nnn2-c2nonc2N)cc1,nt,nt,nt,nt,nt,2.7
O=C(N/N=C/c1ccc(O)c2ncccc12)c1cccc(Br)c1,51.9*,1.2,-104.6,-4.8,0.2,nt
Cc1ccnc(NC(=O)c2cccc(OC(F)F)c2)n1,1.7,-0.3,1.4,-26.7,5.4,1.3
O=C(Nc1cnc2ccccc2c1)c1ccco1,3.7,42.7,3.5,70.3*,70.4*,5.7
COc1ccc(OC)c(NC(=O)/C=C/c2ccccc2[N+](=O)[O-])c1,0.0,-4.8,25.3,16.5,-8.2,4.1
Cc1cn(-c2ccccc2)c(C)c1C=NNc1nc(N2CCOCC2)nc(N2CCOCC2)n1,nt,nt,nt,nt,nt,4.4
CC(C)(C)c1cc[n+](-c2[nH]c(=O)sc2/C=N/N=C(\[O-])c2cccnc2)cc1,3.4,0.1,29.5,1.9,8.5,nt
C=CCOc1ccc(/C(O)=C2\C(=O)C(=O)N(CCN(C)C)C2c2cccs2)cc1 (centres undefined),-2.3,-6.9,15.3,-7.0,3.0,23.9*
COC(=O)c1cc(-c2ccc(OC)c(OC)c2)n[nH]1,1.7,2.7,17.0,-11.0,9.3,2.1
CN(C)c1ccc(-c2cc([C@H]3[C@@H]4C=CCC[C@@]4(C)C(=O)N3Cc3ccccc3)ccc2F)cc1,47.8*,-1.1,-450.6,-2.7,3.1,1.3
N#CC(=NNc1ccc(F)cc1)C(=N)N1CCCCCC1,nt,nt,nt,nt,nt,6.1
O=[N+]([O-])c1cc(C(F)(F)F)ccc1N1CCN(S(=O)(=O)c2ccc3ccccc3c2)CC1,4.2,-2.3,40.0*,-10.1,0.4,0.7
COc1ccccc1C1N=C(c2ccccc2C)NO1 (centres undefined),2.1,75.3*,25.3,83.0*,77.7*,2.1
COc1cc(C=NNC(=O)C(C)n2nnc3ccccc32)ccc1O (centres undefined),nt,nt,nt,nt,nt,5.0
COc1cc(/C=C2\C(=O)N(c3ccccc3)N=C2C)ccc1Oc1ccc([N+](=O)[O-])cc1[N+](=O)[O-],2.4,nt,57.6*,nt,nt,5.9
CC(C)[C@H]1C(=O)Nc2ccccc2N1C(=O)N[C@@H](Cc1ccccc1)C(=O)N[C@@H](Cc1ccccc1)C(=O)O,1.6,0.9,37.8,-8.9,-0.6,4.9
O=C1C(Cl)=C(NS(=O)(=O)c2ccc([N+](=O)[O-])cc2)C(=O)c2ccccc21,3.4,10.6,53.1*,11.7,16.0,24.5*
Cc1ccc(C=NNC(=O)c2ccc(NC(=O)c3ccccc3Cl)cc2)o1,nt,nt,nt,nt,nt,-39.4
O=C(Nc1cccc2ncccc12)c1cc2ccccc2o1,1.4,-5.0,1.3,-0.4,3.7,3.0
CC1CCN(c2ccc(-c3cccc(NC(=O)C(F)(F)F)c3)nn2)CC1,0.5,48.8,-108.4,39.7,3.7,nt
Fc1cccc(Nc2ncnc3c2cnn3-c2ccccc2)c1,-3.2,-21.2,-185.9,-9.3,-9.3,-8.2
CCN(CC)C(=O)CSc1ncnc2c(-c3ccc(OC)cc3)nsc12,nt,52.4*,nt,50.9*,34.1,-76.3
O=[N+]([O-])c1cc(/C=N/N/C(=N/c2ccccn2)c2ccccn2)ccc1O,33.6*,1.1,47.3*,15.4,-2.4,nt
SMILES,SENP1 inh,SENP8 block-1,SENP8 block-2,SENP6 inh,SENP7 inh,UCH37 DUB inh
CS(=O)(=O)Nc1ccc(N2CCN(c3ccc(C(F)(F)F)cn3)CC2)nc1,-8.6,-10.3,-208.6,-0.8,-0.3,-3.2
Cn1c(=O)c2nnn(N=C(c3ccccc3)C3CC3)c2n(C)c1=O,nt,nt,nt,nt,nt,33.9*
CCCCCCCCCCCCCCCC[n+]1ccc(/C=N/O)cc1,-0.2,5.2,22.9,-22.8,11.8,nt
C/C(C=NNc1nc(N2CCOCC2)nc(N2CCOCC2)n1)=C/c1ccccc1,nt,nt,nt,nt,nt,8.1
CCN(CC)S(=O)(=O)c1ccc(NN=Cc2ccccc2OCC(=O)O)c([N+](=O)[O-])c1,nt,nt,nt,nt,nt,8.3
Cc1ccc(Nc2ccccc2)cc1,2.0,-5.5,18.0,-18.8,2.7,3.7
Cc1ccc(C(=O)Nc2cnc3ccccc3c2)cc1,0.3,93.6*,1.5,97.0*,98.3*,-3.1
COc1ccc(OC)c(-c2csc(NC(=O)CSc3ccc([N+](=O)[O-])cc3)n2)c1,-0.1,-1.8,10.7,-3.9,3.6,33.1*
COC(=O)C1CCN(C2=C(NS(=O)(=O)c3ccc(Cl)cc3)C(=O)c3ccccc3C2=O)CC1,1.6,5.6,40.1*,-7.9,19.9,3.8
CCOC(=O)/C(C#N)=C/C=C1/C=CC=CN1C,-22.6,-2.9,34.1,-6.5,3.3,20.2*
C(=Nc1cccc2c(N=Cc3ccco3)cccc12)c1ccco1,-47.3,71.6*,-395.5,85.8*,29.7,nt
O=C(Nc1cccc(F)c1)c1ccc2c(c1)OCO2,0.8,71.0*,25.7,85.8*,90.3*,0.9
O=C(NC(c1ccc(Cl)cc1)c1cc(Cl)c2cccnc2c1O)c1cccnc1 (centres undefined),61.6*,nt,37.6,nt,nt,2.0
Oc1ccc(N=Cc2ccc(O)c(O)c2)cc1,-1.3,23.2,61.9*,38.8,7.9,9.8
Nc1nonc1C(=O)N/N=C/c1ccc(-c2cccc(C(=O)O)c2)o1,nt,26.9,nt,58.0*,2.7,nt
NC(=S)NN=Cc1cc([N+](=O)[O-])ccc1OCCOc1ccccc1,nt,nt,nt,nt,nt,4.8
NC(=O)c1ccccc1NC(=O)/C=C/c1ccccc1,3.2,21.9,-86.0,65.6*,40.1,0.9
CCOC(=O)N1CCN(c2cc(NCCC(=O)O)c3c4c(onc24)-c2ccccc2C3=O)CC1,100.3,26.1,88.0*,48.2,26.0,26.8*
NC(Cc1ccc([N+](=O)[O-])cc1)=NOC(=O)c1cccc(Br)c1,nt,nt,nt,nt,nt,1.2
COc1ccc(/C(O)=C2/C(=O)C(=O)N(CCCN3CCOCC3)C2c2ccc(C(C)C)cc2)cc1 (centres undefined),-1.6,-3.1,9.1,-7.9,-5.4,20.1*
Cc1cc2nc3ccc(N(C)C)cc3nc2cc1N,71.8,49.8,81.1*,51.0*,15.9,nt
COC(=O)C1=C(C)NC(C)=C(C(=O)OC)C1c1ccc2ccccc2n1,-24.1,-8.7,-484.2,-7.9,-5.3,-0.2
CCOC(=O)C1(C)/C(=N/Nc2cccc(Cl)c2)C(=O)C(=O)N1c1ccccc1 (centres undefined),4.3,8.8,43.1*,-1.5,3.5,-3.0
COc1ccc(-c2csc(Nc3ccccn3)n2)cc1OC,0.5,9.6,0.2,4.9,1.3,5.5
O=C(O)CCCNc1cc(N2CCN(C(=O)c3ccco3)CC2)c2noc3c2c1C(=O)c1ccccc1-3,83.4*,23.7,77.1*,38.3,14.7,nt
C=C(C)C(=O)Oc1ccc(N=Nc2ccc(C)cc2)ccc1=O,34.1*,nt,35.7,nt,nt,3.9
O=C(CC(=O)NC1CCCCC1)NN=Cc1ccc(Cl)cc1,nt,nt,nt,nt,nt,27.0*
O=C(Cn1cc(C(F)(F)F)ccc1=O)NN=Cc1ccc(Cl)cc1Cl,nt,nt,nt,nt,nt,3.5
CN(Cc1cc([N+](=O)[O-])c2cccnc2c1O)C1CCCCC1,nt,11.1,nt,25.4,15.4,6.3
CCOc1cc(/C=C2/SC(=S)NC2=O)ccc1OC(=O)c1ccco1,74.8*,3.3,20.4,3.2,4.5,1.4
